Calls of active or inactive are those of the source. The rule behind the calls is not given here.
Columns and labels:
[1] = Induction of osteoblast differentiation in Sprague-Dawley rat calvarial osteoblasts assessed as alkaline phosphatase activity after 48 hrs using PNPP as substrate by spectrophotometric method; assay type: functional, cell-based; details: calvarial osteoblast
In short: (§1)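 Calvarial osteoblasts at 2 × 10³ cells/well. Treated 48 h with varied concentrations in differentiation medium (5% charcoal-treated FBS, 10 mM β-glycerophosphate, 50 µg·mL⁻¹ ascorbic acid). Total ALP read with PNPP substrate at 405 nm. Cell-free wells check for compound interference with substrate or absorbance.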

[2] = system: Calvarial osteoblast; assay: Induction of osteoblast differentiation in Sprague-Dawley rat calvarial osteoblasts assessed as alkaline phosphatase activity at 10 nM after 48 hrs using PNPP as substrate by spectrophotometric method relative to control; assay type: functional; in short: as §1
[3] = system: Calvarial osteoblast; assay: Induction of osteoblast differentiation in Sprague-Dawley rat calvarial osteoblasts assessed as alkaline phosphatase activity at 0.000001 to 1 uM after 48 hrs using PNPP as substrate by spectrophotometric method relative to control; assay type: functional, cell-based; in short: as §1

| SMILES | EC50 [1] | Emax [2] | Emax [3] |
| --- | --- | --- | --- |
| CCN1CCN(C(c2nc(C(=O)OC)cc3c2[nH]c2ccccc23)c2nnnn2C(C)(C)C)CC1 (centres undefined) | Not Active | inactive | – |
| COC(=O)c1cc2c([nH]c3ccccc32)c(C(NCc2ccc(C)cc2)c2nnnn2C(C)(C)C)n1 (centres undefined) | Not Active | – | inactive |
| COC(=O)CNC(c1nc(C(=O)OC)cc2c1[nH]c1ccccc12)c1nnnn1C(C)(C)C (centres undefined) | Not Active | – | inactive |
| CCOC(=O)c1cc2c([nH]c3ccccc32)c(C(c2nnnn2C(C)(C)C)N2CCOCC2)n1 (centres undefined) | Not Active | – | inactive |
| COC(=O)c1cc2c([nH]c3ccccc32)c(C(NC(C)(C)C)c2nnnn2C(C)(C)C)n1 (centres undefined) | Not Active | – | inactive |
| COC(=O)c1cc2c([nH]c3ccccc32)c(C(NCc2ccc(Cl)c(Cl)c2)c2nnnn2C(C)(C)C)n1 (centres undefined) | Not Active | – | inactive |
| CCOC(=O)c1cc2c([nH]c3ccccc32)c(C(c2nnnn2C(C)(C)C)N2CCN(c3ccc(F)cc3)CC2)n1 (centres undefined) | Not Active | – | inactive |
